High-throughput results deposited in PubChem by several laboratories.
This is a sample that favours compounds with a hit; in the whole collection about 7.1% have one here.
bCat KO growth: primary screen for growth suppressors in beta-catenin knockout HCT116 cells (colon tumor, human); viability, % at 10 µM; AID 818, 2007; HCT116 beta-catenin knockout viability, CellTiter-Glo, 60 h; stronger effect = lower value; actives 1.5% (n = 140,000);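 active = viability at or under a set limit, the compound median less 4 SD, cut at about 6% in these data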;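 note: 0% = Hyamine 1622 control at 20 µM and 100% = untreated cell control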
PTEN del growth: growth suppression of PTEN-null HCT116, primary screen, cell-based, CellTiter-Glo. HCT116 PTEN-null viability, 60 h; stronger effect = lower value. viability, % at 10 µM. actives 1.2% (n = 140,000);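 active = viability at or below a set limit, 4 SD under the median of all tested compounds, cut at about 3.7% in these data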;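 note: PTEN knockout HCT116 line with beta catenin targeted HCT116 as companion control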
Cav3 T inh: Cav3.2 calcium influx blockers – cell-based, Fluo-4 calcium fluorescence, FDSS, MLSMR library, primary screen; actives 4% (n = 100,000); B-score at 10 µM; Cav3.2-expressing cells; stronger effect = lower value;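 active = single-dose well whose peak fluorescence ratio is a statistical outlier from its plate by either plate-standardised score or position-corrected B-score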
Lung fibro prol: antiproliferative effect on LL 47 fibroblasts – human, LL 47 cells, CellTiter-Glo luminescence, primary screen; LL 47 human lung fibroblast viability, ATP luminescence; stronger effect = lower value; viability, % at 10 µM; actives 1.1% (n = 85,000); AID 719, 2007;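 active = viability at or below 50% in the single dose screen; inactive = viability above 50%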;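 note: compound exposure lasted 72 h before the ATP readout; 100% = median luminescence of untreated cell-only wells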
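Test system: LL 47 human lung fibroblasts / Quantity: 1,150 cells in each well / Medium: IMEM growth medium with 15% fetal bovine serum / Incubation: 72 h compound exposure at 37 °C after overnight plating / Detection: CellTiter-Glo luminescence measuring cellular ATP / Read-out: % viability versus median cells-only luminescence / Benchmarks: cell-only wells, no compound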
HUVEC inhibit: inhibitors of HUVEC proliferation, primary screen, cell-based, 384-well; actives 1.1% (n = 86,000); CellTiter-Glo luminescence, 72 h; stronger effect = lower value; viability, % at 10 µM (by protocol); AID 648, 2007;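 active = viability at or below 30%; inactive = viability above 30%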;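 note: 100% = median luminescence of DMSO-only cell control wells on each plate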
H69AR inhibit: proliferation blockers of H69AR lung cancer cells, primary screen, cell-based, human, 86K library; actives 6% (n = 85,000); H69AR lung tumor viability, ATP luminescence, 72 h; stronger effect = lower value; viability, % at 10 µM;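 active = viability at or below 40%; inactive = viability above 40%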;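 note: multidrug resistant small cell line overexpressing MRP-1 efflux transporter; 100% = mean luminescence of untreated control wells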
* = called active by the depositor.

What do the screens show for `CCOc1ccc(-c2c(C(=O)N/N=C/c3ccc(OC)cc3)nnn2-c2nonc2N)cc1`?
bCat KO growth: 87.9; PTEN del growth: 85.4

Results for Cc1cc(C)c(NS(=O)(=O)c2ccc(NC(=O)/C=C/C(=O)O)cc2)c(C)c1 ?
bCat KO growth: 99.5; PTEN del growth: 99.0

What do the screens show for `Cc1noc2ncnc(Sc3c(Cl)cccc3Cl)c12`?
bCat KO growth: 10.7; PTEN del growth: 8.1; Cav3 T inh: -0.06; Lung fibro prol: 48.8*; HUVEC inhibit: 51.8; H69AR inhibit: 15.9*

Results for O=c1c2ccccc2sn1-c1ccc(S(=O)(=O)N2CCCCC2)cc1 ?
Cav3 T inh: 0.18; Lung fibro prol: 37.3*; HUVEC inhibit: 62.1; H69AR inhibit: 43.5

Results for O=C(CN1CCCCC1)NCCNc1ccc(C(F)(F)F)cc1[N+](=O)[O-] ?
bCat KO growth: 96.7; PTEN del growth: 101.2

Results for COc1ccc(/C=C/C(=O)c2cc(F)ccc2OC(=O)c2ccc(OC)c(OC)c2)cc1OC ?
bCat KO growth: 2.9*; PTEN del growth: 3.3*

How did CCOC(=O)c1nn(-c2ccc(F)cc2)c2c1CC/C2=C/c1ccccc1 do in these assays?
bCat KO growth: 59.2; PTEN del growth: 69.8

What do the screens show for `CC(=O)Nc1ccc(N2CCCCC2)c(C(=O)Nc2cccc(C)c2)c1`?
bCat KO growth: 54.1; PTEN del growth: 62.6; Cav3 T inh: -0.622; Lung fibro prol: 96.7; HUVEC inhibit: 89.7; H69AR inhibit: 44.7

Results for COc1ccccc1-n1cnc2cc(NS(=O)(=O)c3ccc(Br)cc3)ccc21 ?
bCat KO growth: 86.6; PTEN del growth: 82.7; Cav3 T inh: -2.49; Lung fibro prol: 93.7; HUVEC inhibit: 73.6; H69AR inhibit: 73.3

How did CC(C)NC(=O)CSc1nnc(-c2ccncc2)n1-c1ccccc1 do in these assays?
bCat KO growth: 102.5; PTEN del growth: 109.3; Cav3 T inh: 0.0331

How did CCOC(=O)c1c2ccc(OCC(=O)N/N=C/c3ccc(Cl)cc3)cc2n2ccccc12 do in these assays?
bCat KO growth: 1.8*; PTEN del growth: 2.3*

Results for CC(=O)C1=C(C)NC(C)=C(C(C)=O)C1c1ccc(-c2ccccc2Cl)o1 ?
bCat KO growth: 60.6; PTEN del growth: 70.8; Cav3 T inh: -5.56*; Lung fibro prol: 93.5; HUVEC inhibit: 88.6; H69AR inhibit: 79.7

How did COC(=O)c1ccc(/C=C/C(=O)c2ccc(OC)cc2)cc1 do in these assays?
bCat KO growth: 11.5; PTEN del growth: 6.9; Cav3 T inh: 0.335

What do the screens show for `CC(OC(=O)c1cc(-c2cccnc2)nc2ccccc12)C(=O)Nc1ccc2ccccc2c1` (centres undefined)?
bCat KO growth: 84.3; PTEN del growth: 79.5

How did O=C(CN(C1CCCCC1)S(=O)(=O)c1ccc(F)cc1)Nc1ccc2c(c1)OCO2 do in these assays?
bCat KO growth: 82.7; PTEN del growth: 79.9; Cav3 T inh: -5.56*; Lung fibro prol: 102.7; HUVEC inhibit: 89.3; H69AR inhibit: 100.1

What do the screens show for `Cc1ccc(NCc2nnc(SCc3ccc(C#N)cc3)n2Cc2ccco2)c(C)c1`?
bCat KO growth: 71.0; PTEN del growth: 70.9; Cav3 T inh: -6.45*; Lung fibro prol: 84.8; HUVEC inhibit: 104.7; H69AR inhibit: 73.4

How did Cc1cccc(-n2ncc3c(N4CCC5(CC4)OCCO5)ncnc32)c1 do in these assays?
Cav3 T inh: 0.69; Lung fibro prol: 88.3; HUVEC inhibit: 114.8; H69AR inhibit: 33.5*

How did Oc1c(CN2CCOCC2)cc(COCc2ccccc2)c2cccnc12 do in these assays?
bCat KO growth: 3.7*; PTEN del growth: 2.8*

What do the screens show for `CC(C)N1C(=O)/C(=C\c2nc3ccccc3c(=O)[nH]2)c2ccccc21`?
bCat KO growth: 17.1; PTEN del growth: 12.6

What do the screens show for `CC(=O)Nc1ccc(S(=O)(=O)N2CCC(c3nc4ccc(C)cc4[nH]3)CC2)cc1`?
bCat KO growth: 25.3; PTEN del growth: 43.3; Cav3 T inh: 0.8; Lung fibro prol: 97.9; HUVEC inhibit: 79.9; H69AR inhibit: 66.2

Results for Cc1ccc(C2CC(C(F)F)n3ncc(C(=O)Nc4cnn(Cc5ccccc5C)c4)c3N2)cc1 (centres undefined) ?
bCat KO growth: 1.8*; PTEN del growth: 2.1*; Cav3 T inh: -0.0538; Lung fibro prol: 62.7; HUVEC inhibit: 15.9*; H69AR inhibit: 13.7*

How did Cc1nn(Cc2ccc([N+](=O)[O-])cc2)c(=O)n1-c1ccccc1 do in these assays?
bCat KO growth: 98.2; PTEN del growth: 101.6; Cav3 T inh: -1.34

How did CCCCN(CCCC)S(=O)(=O)c1ccc(C(=O)Nc2nnc(CSC)o2)cc1 do in these assays?
bCat KO growth: 17.1; PTEN del growth: 16.3; Cav3 T inh: -3.13*

How did CCN1CCN(CCCOc2ccc(-c3ccccc3)cc2)CC1 do in these assays?
bCat KO growth: 1.8*; PTEN del growth: 2.0*; Cav3 T inh: 0.0072; Lung fibro prol: 51.3; HUVEC inhibit: 48.1; H69AR inhibit: 18.6*

How did CC1=NNC(=O)/C1=C\c1cn(-c2ccccc2)nc1-c1cccs1 do in these assays?
bCat KO growth: 1.6*; PTEN del growth: 1.5*

How did COc1ccc2c(CC(=O)NC3CCCc4ccccc43)coc2c1 (centres undefined) do in these assays?
bCat KO growth: 87.8; PTEN del growth: 96.0

How did COc1ccc2occ(C(C)=O)c2c1 do in these assays?
bCat KO growth: 94.7; PTEN del growth: 100.1; Cav3 T inh: 0.551; Lung fibro prol: 95.8; HUVEC inhibit: 90.4; H69AR inhibit: 85.0

What do the screens show for `O=C(CN1CCC(NC(=O)Cc2ccccc2)CC1)Nc1ccccc1Br`?
bCat KO growth: 84.0; PTEN del growth: 85.6

How did O=C(CN1CCC(n2nnc3cc(F)ccc32)CC1)NC1CC1 do in these assays?
bCat KO growth: 95.7; PTEN del growth: 96.2; Cav3 T inh: 0.42; Lung fibro prol: 102.9; HUVEC inhibit: 97.1; H69AR inhibit: 89.6

What do the screens show for `O=C(C1CCC(Cn2c(=S)[nH]c3ccccc3c2=O)CC1)N1CCN(c2ccccc2)CC1` (centres undefined)?
Cav3 T inh: -4.66*; HUVEC inhibit: 73.0; H69AR inhibit: 71.9

How did COc1ccc(-c2cc(-c3cccs3)c(C#N)c(SCC(=O)NCc3ccccc3)n2)cc1 do in these assays?
bCat KO growth: 42.7; PTEN del growth: 41.6; Cav3 T inh: -0.0643; Lung fibro prol: 94.4; HUVEC inhibit: 65.7; H69AR inhibit: 34.6*

Results for CCOC(=O)C1Cn2c(nc3c(c2=O)C(C)(C)Cc2ccccc2-3)S1 (centres undefined) ?
bCat KO growth: 86.2; PTEN del growth: 91.2; Cav3 T inh: -6.41*; Lung fibro prol: 95.1; HUVEC inhibit: 101.3; H69AR inhibit: 90.2

How did CCOC(=O)C1=C(N)n2c(s/c(=C/c3ccco3)c2=O)=C(C(=O)OC)C1c1ccco1 (centres undefined) do in these assays?
bCat KO growth: 2.2*; PTEN del growth: 2.4*; Cav3 T inh: -0.799; Lung fibro prol: 80.3; HUVEC inhibit: 12.7*; H69AR inhibit: 4.8*
